Source: PubChem BioAssay
CXCR6 inh: inhibitors of human CXCR6 receptor; inhibition, % at 20 µM; O00574; CHO-K1 PathHunter CXCR6 beta-arrestin, luminescence; 360,000 tested, 0.36% active; in the data active = inhibition above about 34%, passing the limit was not always enough;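 also: antagonist mode with CXCL16 agonist at 10 nM final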
Target sequence (O00574 whole entry, looked up): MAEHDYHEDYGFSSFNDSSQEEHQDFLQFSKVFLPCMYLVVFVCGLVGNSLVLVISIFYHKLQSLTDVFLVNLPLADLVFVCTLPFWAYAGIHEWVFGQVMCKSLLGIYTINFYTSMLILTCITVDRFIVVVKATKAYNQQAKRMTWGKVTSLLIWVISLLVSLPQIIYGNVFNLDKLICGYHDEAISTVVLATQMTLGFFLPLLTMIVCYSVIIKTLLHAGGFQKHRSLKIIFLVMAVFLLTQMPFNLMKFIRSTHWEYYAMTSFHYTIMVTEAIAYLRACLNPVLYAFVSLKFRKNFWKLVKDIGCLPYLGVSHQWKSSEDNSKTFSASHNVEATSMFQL
APJ antagonist: blocks the human apelin receptor APJ | CHO-K1 APJ beta-arrestin complementation, luminescence | inhibition, % at 20 µM | P35414 | AID 2521 | 330,000 tested, 0.32% active;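 active = inhibition above about 40% at 20 µM, limit read from the data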;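 also: cells challenged with 10 nM apelin-13 agonist together with compound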
A3A deaminase: inhibitors of human APOBEC3A DNA deaminase; P31941; recombinant A3A, FAM/TAMRA ssDNA deamination fluorescence; 330,000 tested, 0.41% active; inhibition, % at 20 µM; AID 493011;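 active = at least 40% inhibition at 20 µM here, with at most 30% in a related deaminase screen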
Target sequence (P31941 whole entry, looked up): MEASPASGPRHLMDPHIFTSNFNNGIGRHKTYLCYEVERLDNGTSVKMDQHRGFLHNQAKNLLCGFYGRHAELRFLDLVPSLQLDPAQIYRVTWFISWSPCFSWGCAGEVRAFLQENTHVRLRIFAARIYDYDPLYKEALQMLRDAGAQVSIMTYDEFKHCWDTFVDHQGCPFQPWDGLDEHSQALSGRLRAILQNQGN
CCR6 antagonist: blocks CCL20-driven beta-arrestin recruitment at human CCR6; inhibition, % at 20 µM; 340,000 tested, 0.49% active; P51684; CHO-K1 CCR6 PathHunter beta-arrestin, luminescence, CCL20-stimulated;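 active = compounds whose inhibition of the agonist-driven luminescence signal at 20 µM reaches about 50%, limit read from the data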;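 also: cells stimulated with CCL20 at 14 nM final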
APOBEC3G inh: APOBEC3G (human) deaminase inhibition | Q9HC16 | recombinant A3G, ssDNA deamination FAM/TAMRA fluorescence | inhibition, % at 20 µM | 330,000 tested, 0.28% active;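 active = inhibition of at least 40% at 20 µM, with no more than 30% in the related APOBEC3A deaminase screen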
APJ ag: agonists of human APJ apelin receptor | 330,000 tested, 0.11% active | P35414 | activation, % at 20 µM | CHO-K1 APJ PathHunter beta-arrestin, luminescence; 0% DMSO wells, 100% apelin | AID 2520;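 active = activation more than six SD over the plate average, tested at 20 µM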
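Material: engineered CHO-K1 APJ arrestin reporter cells; amount: 1000 CHO-K1 reporter cells seeded per well; incubation: compound stimulation 90 min at 25 °C, detection 60 min; signal: luminescent beta-gal fragment complementation, chemiluminescent substrate; read-out basis: APJ agonist activity; controls: DMSO-only wells as negative, 10 nM Apelin-13 as positive control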
A number is an active result; – = inactive; · = no result given; ! = not active in a repeat. Hits are enriched below; roughly 1.4% of the tested compounds scored in any of these assays.

SMILES | CXCR6 inh | APJ antagonist | A3A deaminase | CCR6 antagonist | APOBEC3G inh | APJ ag
CCOc1ncccc1C(=O)OCC(=O)c1ccc(C)c(C)c1 | – | – | – | – | – | –
CCCN1Cc2cccc(C(=O)NCc3ccccc3OC)c2C1=O | – | – | – | – | – | –
O=[N+]([O-])c1ccc(N=Nc2c(Cl)cc(O)cc2Cl)cc1 | 44 | · | · | 74 | · | ·
CCc1nnc(NC(=O)c2c(-c3ccccc3)noc2C)s1 | – | – | – | – | – | –
O=C(NC(=S)N(CCCCO)C1CCCCC1)c1sc2ccccc2c1Cl | – | – | – | 67 | – | –
O=C(CNC(=O)OCc1ccccc1)OC(c1ccccc1)c1ccccc1 | – | · | · | – | · | ·
O=c1[nH]c(CSc2nnc(Cc3ccccc3)o2)nc2ccccc12 | – | – | – | – | – | –
O=C(/C=C/c1cccnc1)/C=C/c1cccnc1 | – | · | · | 59 | · | ·
COc1cc(/C=C2/C(=O)N(c3ccc(Br)cc3)N=C2C)cc([N+](=O)[O-])c1O | · | 48 | – | · | – | –
CCCCCc1cc(=O)c2ccccc2o1 | – | – | – | – | – | –
Cc1csc(N=Nc2ccc(N(C)C)cc2)[n+]1[O-] | 47 | · | · | · | · | ·
S=c1[nH]ccc2ccccc12 | – | · | · | – | · | ·
O=C(c1cccs1)c1no[n+]([O-])c1C(=O)c1cccs1 | – | – | – | – | – | 30
C(=C\c1sc(Nc2ccccc2)n[n+]1-c1ccccc1)/c1ccccc1 | – | · | · | 66 | · | ·
N#CC(C#N)=C(N)/C(C#N)=C/c1cc(O)c(O)c(O)c1 | 55 | 57 | – | 70 | – | –
COc1ccc(N2CCN(C(=O)CC(C)S(=O)(=O)c3ccc4c(c3)NC(=O)CO4)CC2)cc1 (stereo unspecified) | – | – | – | – | – | –
CSCCC(N=C1NS(=O)(=O)c2ccccc21)C(=O)N1CCCC(C(N)=O)C1 (stereo unspecified) | – | – | – | – | – | –
CCOC(=O)C1NN=C(C(=O)c2ccccc2)C1c1ccc(Cl)cc1 (stereo unspecified) | – | 47 | – | – | – | –
C=CCC1(CC=C)CCCN1C(=O)c1cc(COc2cccc(OC)c2)on1 | – | – | – | – | – | –
Cc1cc(C(=O)NCCCN2CCN(C3CCCCC3)CC2)n(-c2ccccc2)n1 | – | – | 43 | – | – | –
S=c1[nH]nc(-c2cccnc2)n1/N=C/c1ccc(Br)s1 | – | – | – | – | – | –
Cc1cc2nc(-c3ccc(Cl)cc3)c(CC3CCCCC3)n2c(C)c1Br | – | · | · | · | · | ·
C[C@@H]1CN([C@H](C)CO)C(=O)c2cc(Br)cnc2O[C@@H]1CN(C)C(=O)c1ccccc1 | – | · | · | · | · | ·
O=C1N=c2ccccc2=C1c1sc(NS(=O)(=O)Cc2ccccc2)nc1O | – | – | – | 76 | – | –
COc1ccccc1C(=O)NNC1=C(C(=O)C(F)(F)F)CCC1 | 44 | – | – | 59 | – | –
SMILES | CXCR6 inh | APJ antagonist | A3A deaminase | CCR6 antagonist | APOBEC3G inh | APJ ag
CC(CCC(C)C(C)(C)C)[C@@H]1CC[C@H]2C3C[C@H](OS(O)(=S)=S)[C@H]4C[C@H](OS(O)(=S)=S)[C@@H](OS(O)(=S)=S)C[C@]4(C)[C@H]3CC[C@]12C (stereo partly specified) (tested in a mixture with another compound) | – | – | – | 57 | – | –
COc1ccc(-c2ccccc2[C@H]2[C@@H]3C=CC[C@@H](C)[C@@H]3C(=O)N2Cc2ccccc2)cc1 | – | · | – | – | – | ·
COc1cc(/C=C2/C(=O)NN(c3cccc(F)c3)C2=O)ccc1OC(=O)c1ccco1 | 40 | – | – | – | – | –
Cc1ccc(S(=O)(=O)Nc2ccc(-c3csc(-c4ccccc4)n3)cc2)cc1 | – | – | – | – | – | –
Cc1n[nH]c(C)c1Sc1ccccc1N=Cc1cc(Cl)cc([N+](=O)[O-])c1O | 55 | – | – | – | – | –
COc1ccccc1NS(=O)(=O)c1cc([N+](=O)[O-])ccc1N/N=C/c1sc(N2CCOCC2)nc1-c1ccccc1 | 44 | · | · | 63 | · | ·
CCN(CC)S(=O)(=O)c1ccc2oc(Nc3ccc(OC)cc3)nc2c1 | – | – | – | – | – | –
COc1cc(/C=C2\SC(=S)N(c3cccnc3)C2=O)ccc1O | 65 | 53 | – | 75 | – | –
CCN1/C(=C\C=C2\C(=O)N(c3ccccc3)C(=S)N2C)Sc2ccccc21 | 40 | · | · | 63 | · | ·
COc1ccc2c(C)cc(=S)[nH]c2c1 | – | – | – | – | – | –
CCOC(=O)c1nnn(-c2nonc2N)c1CN1CCCCCC1 | – | – | – | 104 | – | –
CN(C)CC(CCC(CN(C)C)C(=O)c1ccccc1)C(=O)c1ccccc1 (stereo unspecified) | 76 | · | · | 98 | · | ·
CC(Sc1ccccc1)C(=O)N1CCN(S(=O)(=O)c2ccc(Cl)cc2)CC1 (stereo unspecified) | – | – | – | – | – | –
Cc1c(N=NC2=C(O)CCCC2=O)c(=O)n(-c2ccccc2)n1C | 49 | – | – | 70 | – | –
CCCc1sc(N/N=C/c2ccccn2)nc1-c1ccc(F)cc1 | – | – | – | 69 | – | –
O=C(CN1C(=O)c2ccccc2C1=O)NCC(=O)OCC(=O)c1ccc(Br)cc1 | – | – | – | – | – | –
c1cc(C2OCCN2CC2COC3(CCCC3)O2)ccn1 (stereo unspecified) | – | – | – | – | – | –
Cc1cc(C)c(C)c(S(=O)(=O)ON2C(=O)c3ccccc3C2=O)c1C | – | – | – | 76 | – | –
O=C(/C=C/c1cccc([N+](=O)[O-])c1)c1ccco1 | – | – | – | – | – | –
O=C1C=CC2(O[C@H](c3ccccc3)[C@@H](c3ccccc3)O2)[C@H](Sc2ccccc2O)C1 | 94 | · | · | 104 | · | ·
O=C(CN(C(=O)CNC(=O)c1ccco1)c1ccc(F)cc1)NC1CCCC1 | – | – | – | – | – | –
COCc1c(C(=O)NCCOc2ccc(Cl)cc2)oc2ccccc12 | – | – | – | – | – | –
O=C1NC[C@H](CC2CCCCC2)N(CCc2cc(C(F)(F)F)cc(C(F)(F)F)c2)C1=O | – | · | · | · | · | ·
C=CCn1c2ccccc2c2nnc(SCC(=O)Nc3cc(C)on3)nc21 | – | – | – | 55 | – | –
O=C1c2ccccc2C(=O)N1OS(=O)(=O)c1ccc(F)cc1 | 58 | · | · | 70 | · | ·
SMILES | CXCR6 inh | APJ antagonist | A3A deaminase | CCR6 antagonist | APOBEC3G inh | APJ ag
CCOC(=O)c1cnn(C)c1NC(=O)c1ccc([N+](=O)[O-])cc1 | – | – | – | – | – | –
CC(C)(Oc1ccc(F)cc1)C(=O)OCC(=O)c1ccc(S(C)(=O)=O)cc1 | – | – | – | 52 | – | –
C[C@H](CO)N1C[C@H](C)[C@H](CN(C)C(=O)Nc2ccnc(N3CCOCC3)c2)OCc2cnnn2CCCC1=O | – | · | · | · | · | ·
O=C1N=c2ccccc2=C1c1sc(Nc2ccc(O)cc2)nc1O | 50 | · | · | 57 | · | ·
O=C1C=CC(=O)N1CCCCCCN1C(=O)C=CC1=O | · | · | · | 104 | · | ·
CCOC(=O)C1CCN(S(=O)(=O)c2cc3c4c(c2)C(C)C(=O)N4CCC3)CC1 (stereo unspecified) | – | – | – | – | – | –
CS/C(N)=N/N=C/c1cc(Br)cc(Br)c1O | – | – | – | – | – | –
Nc1c(C(=O)NC2CC2)sc2nc3c(c(-c4ccco4)c12)CC/C3=C/c1ccco1 | – | · | · | 51 | · | ·
